Experiment [1] deals with Sulfonylurea receptor 1, Kir6.2 (Homo sapiens, UniProt Q09428+Q14654). The experiment can be described thus: Activity at Kir6.2/SUR1 KATP channels expressed in HEK293 cells assessed as repolarization of tolbutamide-induced membrane depolarization. It counts as cell-based.
A short description of experiment [2]: Inhibition of insulin release from rat INS-1E cells.
For experiment [3], the target named is Sulfonylurea receptor 1, Kir6.2 (Homo sapiens) (UniProt Q14654+Q09428). Kind of experiment: Activity at Kir6.2/SUR1 KATP channels expressed in HEK293 cells assessed as repolarization of tolbutamide-induced membrane depolarization relative to BPDZ73. In kind it is cell-based. Summed up: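 HEK 293 cells stably expressing human Kir6.2/SUR1, seeded on poly(lysine)-coated plates, cultured 2 days. Membrane-potential fluorescent dye (ex 490/em 550 nm) in loading buffer/HBSS with 10 µM tolbutamide, 34 °C; fluorescence read before and 5-10 min after compound.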

Each structure is given as a SMILES string. pEC50, pIC50: −log10 of the molar value.

Sequence of Sulfonylurea receptor 1, Kir6.2 (Q14654 whole entry): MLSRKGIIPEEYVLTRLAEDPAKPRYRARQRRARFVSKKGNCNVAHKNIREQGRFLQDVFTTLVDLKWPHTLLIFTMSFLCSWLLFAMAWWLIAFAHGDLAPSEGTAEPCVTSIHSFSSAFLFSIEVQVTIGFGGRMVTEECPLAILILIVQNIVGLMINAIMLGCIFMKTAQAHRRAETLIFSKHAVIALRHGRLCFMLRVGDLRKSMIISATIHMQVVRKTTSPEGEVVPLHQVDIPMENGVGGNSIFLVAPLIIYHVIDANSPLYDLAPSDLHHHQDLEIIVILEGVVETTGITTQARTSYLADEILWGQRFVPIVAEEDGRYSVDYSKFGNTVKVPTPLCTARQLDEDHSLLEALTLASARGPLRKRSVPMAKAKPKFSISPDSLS
Sequence of Sulfonylurea receptor 1, Kir6.2 (Q09428 whole entry): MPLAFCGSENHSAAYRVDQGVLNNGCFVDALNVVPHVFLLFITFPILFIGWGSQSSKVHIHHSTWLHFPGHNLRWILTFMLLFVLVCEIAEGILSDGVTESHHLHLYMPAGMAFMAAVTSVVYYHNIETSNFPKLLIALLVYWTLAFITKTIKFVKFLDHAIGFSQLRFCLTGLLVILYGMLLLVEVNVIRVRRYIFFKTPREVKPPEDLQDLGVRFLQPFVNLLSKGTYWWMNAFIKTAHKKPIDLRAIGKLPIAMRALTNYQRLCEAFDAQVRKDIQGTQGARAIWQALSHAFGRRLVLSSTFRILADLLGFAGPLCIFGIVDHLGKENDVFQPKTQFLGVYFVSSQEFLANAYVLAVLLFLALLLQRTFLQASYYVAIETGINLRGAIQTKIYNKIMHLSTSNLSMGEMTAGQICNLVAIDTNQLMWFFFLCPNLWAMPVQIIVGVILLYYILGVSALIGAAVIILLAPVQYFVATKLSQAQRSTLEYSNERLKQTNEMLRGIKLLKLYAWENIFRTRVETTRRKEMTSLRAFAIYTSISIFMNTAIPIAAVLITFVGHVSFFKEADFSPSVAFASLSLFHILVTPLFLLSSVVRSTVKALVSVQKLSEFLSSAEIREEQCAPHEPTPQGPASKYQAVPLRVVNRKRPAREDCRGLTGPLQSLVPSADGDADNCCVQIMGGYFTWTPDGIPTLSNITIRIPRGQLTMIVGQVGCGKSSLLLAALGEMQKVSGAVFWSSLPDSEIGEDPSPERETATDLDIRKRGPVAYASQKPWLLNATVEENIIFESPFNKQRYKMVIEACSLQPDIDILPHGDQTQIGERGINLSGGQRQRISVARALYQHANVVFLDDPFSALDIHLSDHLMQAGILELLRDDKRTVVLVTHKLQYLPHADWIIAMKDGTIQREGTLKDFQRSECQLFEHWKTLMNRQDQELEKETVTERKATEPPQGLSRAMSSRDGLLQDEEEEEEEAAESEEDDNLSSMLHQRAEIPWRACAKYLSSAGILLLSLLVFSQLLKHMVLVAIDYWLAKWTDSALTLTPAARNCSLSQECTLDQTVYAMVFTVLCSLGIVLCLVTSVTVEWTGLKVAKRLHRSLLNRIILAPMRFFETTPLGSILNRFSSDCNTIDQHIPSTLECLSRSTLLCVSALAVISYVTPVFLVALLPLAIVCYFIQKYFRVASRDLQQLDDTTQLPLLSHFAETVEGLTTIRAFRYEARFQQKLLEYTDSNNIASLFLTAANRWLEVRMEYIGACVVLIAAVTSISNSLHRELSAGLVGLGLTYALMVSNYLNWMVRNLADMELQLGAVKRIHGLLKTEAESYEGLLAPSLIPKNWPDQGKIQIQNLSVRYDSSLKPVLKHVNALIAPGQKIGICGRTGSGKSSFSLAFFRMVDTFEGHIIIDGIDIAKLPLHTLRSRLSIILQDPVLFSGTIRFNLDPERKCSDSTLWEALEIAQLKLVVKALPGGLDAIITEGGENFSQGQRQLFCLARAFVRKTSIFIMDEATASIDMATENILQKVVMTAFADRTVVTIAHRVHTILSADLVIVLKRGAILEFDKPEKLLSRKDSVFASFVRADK

Consider `COc1ccc2nc(C(F)(F)F)c(C#N)c(N)c2c1`, for which the pEC50 (usually −log10 of the EC50, conventionally taken in molar units) in experiment [1] was 4.82. The pIC50 (as a rule, the IC50 on a negative log10 scale, so that one unit is a factor of ten) in experiment [2] is 4.60. Also, the maximal effect (Emax) (usually the greatest response seen or fitted, relative to the assay's reference) in experiment [3] stood at 160%.

`O=c1[nH]cnc2ncc(-c3ccccc3)nc12`: in experiment [1], the pEC50 was < 4.52. For the same molecule, the Emax in experiment [3] is 84%.

Regarding `CC(C)NC1=NS(=O)(=O)c2cc(Cl)ccc2N1`, in experiment [1], the pEC50 is 6.60. The molecule further had a pIC50 in experiment [2] of 6.03. The Emax in experiment [3] was 100%.

Turning to `O=C(Nc1nccs1)c1c(O)c2cc(Cl)ccc2oc1=O`, the pEC50 in experiment [1] is < 4.52. The same molecule showed a pIC50 in experiment [2] of 4.25. In addition, the Emax in experiment [3] was 171%.

Consider `NC(=O)c1ccccc1NS(=O)(=O)c1ccc(Cl)cc1`, for which the pEC50 in experiment [1] was < 4.52. The Emax in experiment [3] stood at 47%.

`CC1=Nc2ccc(Cl)cc2S(=O)(=O)N1` [DIAZOXIDE]: in experiment [2], the pEC50 was 4.69.

For `COc1ccc2[nH]c(N3CCCCC3)nc2c1`, the pEC50 in experiment [1] is < 4.52. Further, in experiment [3], the Emax was 52%.

With `N#Cc1c(-c2ccccc2)c(-c2ccccc2)n[nH]c1=O`, the pEC50 in experiment [1] is < 4.52. In addition, the Emax in experiment [3] is 55%.

Consider `OCCn1c(-c2ccc(F)cc2)cs/c1=N\c1ccc(F)cc1`, for which the pEC50 in experiment [1] is 4.68. In experiment [2], this molecule gave a pIC50 of 4.74. In experiment [3], the Emax is 105%.

Take `CC(=O)Nc1nc2ccccc2n1CCN1CCCC1`: the pEC50 in experiment [1] is < 4.52. Further, the Emax in experiment [3] was determined as 55%.

The values are drawn from ChEMBL document CHEMBL1147157, “Virtual screening for novel openers of pancreatic K(ATP) channels” (J Med Chem, 2007).
